Molecules are shown by their SMILES.

This is an account of results in ChEMBL document CHEMBL2034857, “Discovery of the macrocycle (9E)-15-(2-(pyrrolidin-1-yl)ethoxy)-7,12,25-trioxa-19,21,24-triaza-tetracyclo[18.3.1.1(2,5).1(14,18)]hexacosa-1(24),2,4,9,14(26),15,17,20,22-nonaene (SB1578), a potent inhibitor of janus kinase 2/fms-like tyrosine kinase-3 (JAK2/FLT3) for the treatment of rheumatoid …” (J Med Chem, 2012).

The target of one data set is Cytochrome P450 3A4 (Homo sapiens, UniProt P08684). Nature of the data set: Induction of CYP3A4 in human liver microsomes. Type of data set: ADME, Microsome.
Data set [1] in a line: Plasma protein binding in human at 1000 ng/mL by equilibrium dialysis. Type of data set: ADME, cell-free. Conditions: read-out: PPB; call rule not given here. Summed up: (§1)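 Equilibrium dialysis of plasma (mouse, rat, dog, monkey, human) spiked to 1000 ng/mL final against PBS, 4 h at 37 °C; buffer side extracted with MTBE in triplicate and analyzed by LC-MS/MS.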
The subject of the next data set is HL-60. Nature of the data set: Antiproliferative activity against human HL60 cells expressing FLT3 after 48 hrs by luciferase reporter gene assay. Type of data set: functional. Conditions: HL-60, 48 h.
Data set [2] is described as follows: Tmax in BALB/c nude mouse at 50 mg/kg, po. Also noted: dose 50 mg/kg, route oral. Type of data set: ADME, organism-based. Conditions: in vivo. The gist of the method:
(§2)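 Single oral dose by gavage as suspension in 0.5% methylcellulose/0.1% Tween 80 (mouse, rat, monkey) or in gelatin capsules (dog). Serial blood samples taken from 0 to 24 h into K3EDTA tubes; plasma stored at −70 °C until analysis. Parameters derived by noncompartmental methods. Rat, dog and monkey n = 3; mouse values estimated from mean concentration-time data, n = 3 mice per time point.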

Data set [3] is described as follows: Tmax in Wistar rat at 50 mg/kg, po. Type of data set: ADME, organism-based. Also noted: dose 50 mg/kg, route oral. Conditions: in vivo. The gist of the method:
as §2

A short description of data set [4]: Half life in human liver microsomes at 5 uM. Type of data set: ADME, Microsome. The gist of the method: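 Compound at 5 μM with human, mouse or dog microsomes at 0.87 mg/mL, or rat and monkey microsomes at 1 mg/mL, in 50 mM potassium phosphate pH 7.4 with NADPH regenerating system at 37 °C.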
Data set [5] in a line: Antiproliferative activity against human SET2 cells expressing JAK2 V617F mutan. Conditions: SET-2. Type of data set: functional, cell-based.
A short description of data set [6]: Half life in mouse liver microsomes. Type of data set: ADME, Microsome.
The target in data set [7] is T1, Tyrosine-protein kinase JAK3 (Homo sapiens, UniProt P52333).
T1 sequence (P52333 whole entry): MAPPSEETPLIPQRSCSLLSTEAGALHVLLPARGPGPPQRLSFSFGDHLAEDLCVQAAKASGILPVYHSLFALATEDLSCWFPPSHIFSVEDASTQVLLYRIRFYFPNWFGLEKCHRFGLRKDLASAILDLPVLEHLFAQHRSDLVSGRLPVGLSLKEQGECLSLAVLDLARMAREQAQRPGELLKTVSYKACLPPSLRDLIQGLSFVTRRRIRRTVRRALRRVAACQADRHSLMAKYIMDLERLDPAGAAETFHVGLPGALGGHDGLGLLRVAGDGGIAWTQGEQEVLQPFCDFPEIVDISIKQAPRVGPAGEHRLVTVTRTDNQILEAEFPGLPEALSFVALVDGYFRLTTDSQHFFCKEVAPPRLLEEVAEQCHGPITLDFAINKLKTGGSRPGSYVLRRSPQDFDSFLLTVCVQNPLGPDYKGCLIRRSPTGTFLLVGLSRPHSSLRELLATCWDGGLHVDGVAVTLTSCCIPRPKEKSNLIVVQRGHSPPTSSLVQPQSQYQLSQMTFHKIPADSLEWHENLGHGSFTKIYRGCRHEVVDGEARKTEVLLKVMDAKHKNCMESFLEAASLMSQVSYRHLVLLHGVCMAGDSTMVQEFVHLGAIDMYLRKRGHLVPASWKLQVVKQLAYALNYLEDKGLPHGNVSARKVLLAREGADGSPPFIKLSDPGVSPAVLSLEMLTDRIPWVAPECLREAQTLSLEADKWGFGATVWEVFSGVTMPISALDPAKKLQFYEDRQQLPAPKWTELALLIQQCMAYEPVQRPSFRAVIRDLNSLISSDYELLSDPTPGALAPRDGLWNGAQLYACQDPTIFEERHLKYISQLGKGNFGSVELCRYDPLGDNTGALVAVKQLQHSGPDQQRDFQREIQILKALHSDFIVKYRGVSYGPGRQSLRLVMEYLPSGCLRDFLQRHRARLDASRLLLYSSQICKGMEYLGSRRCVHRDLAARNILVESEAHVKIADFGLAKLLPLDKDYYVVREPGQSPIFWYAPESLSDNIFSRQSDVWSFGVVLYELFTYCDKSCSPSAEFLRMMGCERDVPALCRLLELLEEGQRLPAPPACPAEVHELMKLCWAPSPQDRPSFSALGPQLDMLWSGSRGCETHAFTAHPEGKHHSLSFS
Nature of the data set: Inhibition of recombinant JAK3 using poly(Glu,Ala,Tyr) as substrate after 2 hrs by luminometric assay.

Data set [8] is described as follows: Plasma protein binding in dog at 1000 ng/mL by equilibrium dialysis. Conditions: read-out: PPB (converted). Type of data set: ADME, cell-free, Canis lupus familiaris. The gist of the method:
as §1

For a further data set, the target named is Cytochrome P450 2C19 (Homo sapiens, UniProt P33261). Nature of the data set: Inhibition of CYP2C19 in human liver microsomes using omeprazole as substrate by LC-MS/MS analysis. Type of data set: ADME, Microsome.
The nature of data set [9]: Terminal half life in beagle dog at 5 mg/kg, po. Type of data set: ADME, organism-based, Canis lupus familiaris. Also noted: dose 5 mg/kg, route oral. Conditions: in vivo, read-out: beta t1/2 (converted). Summed up: as §2
Data set [10] in a line: Terminal half life in Wistar rat at 50 mg/kg, po. Type of data set: ADME, organism-based. Also noted: dose 50 mg/kg, route oral. Conditions: in vivo, read-out: beta t1/2 (converted). Summed up:
as §2

Data set [11] can be described thus: Tmax in beagle dog at 5 mg/kg, po. Type of data set: ADME, organism-based, Canis lupus familiaris. Also noted: dose 5 mg/kg, route oral. Conditions: in vivo. Summed up:
as §2

In data set [12] the test system is Mus musculus. Kind of data set: Antiarthritic activity in B10/R3 mouse immunized with bovine type2 collagen in Freund's complete adjuvant assessed as inhibition of increase in clinical arthritic scores at 210 mg/kg, po administered bid for 10 days measured for 10 days. Type of data set: functional. Conditions: B10/R3, 240 h.
Data set [13] has as its target Tyrosine-protein kinase JAK1 (Homo sapiens, UniProt P23458). Nature of the data set: Inhibition of recombinant JAK1 using poly(Glu,Ala,Tyr) as substrate after 2 hrs by luminometric assay.
Data set [14] deals with Mus musculus. Kind of data set: Antiarthritic activity in B10/R3 mouse immunized with bovine type2 collagen in Freund's complete adjuvant assessed as inhibition of increase in clinical arthritic scores at 105 mg/kg, po administered bid for 10 days measured for 10 days. Type of data set: functional. Conditions: B10/R3, 240 h.
The nature of data set [15]: Tmax in rhesus monkey at 20 mg/kg, po. Type of data set: ADME, organism-based, Macaca mulatta. Also noted: dose 20 mg/kg, route oral. Conditions: in vivo. The gist of the method: as §2
Data set [16] is described as follows: Half life in human liver microsomes. Type of data set: ADME, Microsome.
The target in data set [17] is Cyclin-dependent kinase 2 (Homo sapiens, UniProt P24941). Nature of the data set: Inhibition of recombinant CDK2 using RbING as substrate after 2 hrs by luminometric assay.

Sequence of Cytochrome P450 3A4 (P08684 whole entry): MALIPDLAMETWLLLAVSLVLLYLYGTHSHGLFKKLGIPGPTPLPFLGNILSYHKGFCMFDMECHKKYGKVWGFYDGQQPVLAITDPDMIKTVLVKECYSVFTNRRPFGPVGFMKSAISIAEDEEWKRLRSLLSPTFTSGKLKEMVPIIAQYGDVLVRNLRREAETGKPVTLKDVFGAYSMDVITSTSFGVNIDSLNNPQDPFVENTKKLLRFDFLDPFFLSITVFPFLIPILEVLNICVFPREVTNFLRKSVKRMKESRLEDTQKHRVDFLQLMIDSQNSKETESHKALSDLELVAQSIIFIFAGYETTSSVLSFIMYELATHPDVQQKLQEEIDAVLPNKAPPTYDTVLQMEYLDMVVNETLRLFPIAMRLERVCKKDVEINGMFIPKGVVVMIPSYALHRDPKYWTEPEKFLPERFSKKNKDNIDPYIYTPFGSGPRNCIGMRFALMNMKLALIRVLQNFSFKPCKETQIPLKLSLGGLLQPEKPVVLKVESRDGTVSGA
Sequence of Cytochrome P450 2C19 (P33261 whole entry): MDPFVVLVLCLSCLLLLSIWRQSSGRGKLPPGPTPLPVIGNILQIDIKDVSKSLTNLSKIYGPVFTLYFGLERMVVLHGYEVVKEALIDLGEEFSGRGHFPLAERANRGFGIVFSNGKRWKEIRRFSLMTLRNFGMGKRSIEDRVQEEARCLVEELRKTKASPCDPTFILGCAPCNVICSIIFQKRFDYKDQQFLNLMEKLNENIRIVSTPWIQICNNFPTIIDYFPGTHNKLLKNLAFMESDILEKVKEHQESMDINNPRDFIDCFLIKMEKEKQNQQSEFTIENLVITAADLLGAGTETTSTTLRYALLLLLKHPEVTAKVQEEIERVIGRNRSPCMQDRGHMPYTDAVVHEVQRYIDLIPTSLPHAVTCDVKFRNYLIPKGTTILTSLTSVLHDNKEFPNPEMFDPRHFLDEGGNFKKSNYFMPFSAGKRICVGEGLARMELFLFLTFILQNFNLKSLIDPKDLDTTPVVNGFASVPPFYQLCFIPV
Sequence of Tyrosine-protein kinase JAK1 (P23458 whole entry): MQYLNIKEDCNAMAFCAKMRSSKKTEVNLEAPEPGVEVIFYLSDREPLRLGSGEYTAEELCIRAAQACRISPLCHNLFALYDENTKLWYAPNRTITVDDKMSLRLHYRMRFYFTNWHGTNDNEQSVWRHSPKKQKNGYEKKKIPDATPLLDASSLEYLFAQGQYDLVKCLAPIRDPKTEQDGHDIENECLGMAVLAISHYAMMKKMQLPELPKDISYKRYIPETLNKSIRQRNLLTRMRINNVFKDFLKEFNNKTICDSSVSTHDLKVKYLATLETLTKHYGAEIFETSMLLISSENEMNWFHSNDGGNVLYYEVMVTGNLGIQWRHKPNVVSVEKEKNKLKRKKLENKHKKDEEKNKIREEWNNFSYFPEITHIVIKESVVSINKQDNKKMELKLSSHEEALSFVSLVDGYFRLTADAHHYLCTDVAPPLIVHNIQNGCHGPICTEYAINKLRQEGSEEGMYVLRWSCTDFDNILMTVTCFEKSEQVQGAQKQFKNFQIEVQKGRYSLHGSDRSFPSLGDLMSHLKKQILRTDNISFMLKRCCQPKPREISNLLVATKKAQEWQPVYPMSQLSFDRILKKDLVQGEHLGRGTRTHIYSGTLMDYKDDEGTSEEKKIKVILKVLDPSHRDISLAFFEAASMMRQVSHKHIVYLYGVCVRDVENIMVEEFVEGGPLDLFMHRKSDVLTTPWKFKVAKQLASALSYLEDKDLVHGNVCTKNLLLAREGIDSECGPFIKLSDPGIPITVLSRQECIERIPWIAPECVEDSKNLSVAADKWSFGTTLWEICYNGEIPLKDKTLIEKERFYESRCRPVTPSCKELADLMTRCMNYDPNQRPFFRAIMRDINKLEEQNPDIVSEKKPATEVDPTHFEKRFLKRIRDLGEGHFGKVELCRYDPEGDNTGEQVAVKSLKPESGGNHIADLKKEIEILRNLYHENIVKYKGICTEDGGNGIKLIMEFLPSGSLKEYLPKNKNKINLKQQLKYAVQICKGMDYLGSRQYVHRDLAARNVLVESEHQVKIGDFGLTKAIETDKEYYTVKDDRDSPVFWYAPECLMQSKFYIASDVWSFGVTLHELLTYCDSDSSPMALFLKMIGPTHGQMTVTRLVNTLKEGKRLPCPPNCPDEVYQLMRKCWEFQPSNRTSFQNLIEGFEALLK

As to `C1=C2COC/C=C/COCc3cc(ccc3OCCN3CCCC3)Nc3nccc(n3)C(=C1)O2` (mixture of isomers) [CT-1578], the Activity result on Cytochrome P450 3A4 was “Not Active”. Further, the figures for the fraction unbound at 1000 ng/mL in data set [1] and in [8] were 0.01 and 0.127, respectively. The GI50 in the data set with HL-60 came to 850 nM. Further, the Tmax in [2] turned out to be 0.5 h; in data set [3] it was 2.3 h; in data set [11], 3 h; in [15], 2 h. The same compound came in with a half-life at 5 µM in data set [4] above 1 h. The IC50 in [5] came out at 246 nM; in [7], 4300 nM; on Cytochrome P450 2C19, 1400 nM; in data set [13] it was 2700 nM; in data set [17], 7000 nM. Moreover, the half-life in data set [6] was 0.45 h; in [9], 1.5 h; in [10] it was 3.6 h; in [16], above 1 h. In addition, the inhibition in vivo at 210 mg/kg with Mus musculus [12] was 59%. Moreover, the inhibition in vivo at 105 mg/kg in the data set with Mus musculus [14] was found to be 23%.
